An excerpt weighted towards active compounds, which were near 2.5% of everything screened.
GSTO1 inh: blocks human GSTO1 in RBBP9 counter-screen; recombinant GSTO1, activity-based probe fluorescence polarization; actives 1.1% (n = 300,000); inhibition, % at 5.96 µM; P78417;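 active means inhibition above the campaign mean inhibition plus 3 SD, cut at about 35% in these data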;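 further: 0% = GSTO1-1 with DMSO and 100% = wells lacking GSTO1-1 enzyme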
Target sequence (P78417 whole entry, looked up): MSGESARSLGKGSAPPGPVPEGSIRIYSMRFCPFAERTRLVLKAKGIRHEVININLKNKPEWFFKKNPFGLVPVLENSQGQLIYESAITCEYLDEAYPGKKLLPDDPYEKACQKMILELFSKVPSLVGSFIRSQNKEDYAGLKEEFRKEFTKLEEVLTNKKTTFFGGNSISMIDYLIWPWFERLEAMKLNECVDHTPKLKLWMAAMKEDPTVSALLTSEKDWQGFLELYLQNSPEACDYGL
TDP2 inh: TDP2 (human) inhibition, absorbance primary screen; O95551; AID 720702; actives 0.34% (n = 370,000); recombinant TDP2, T5PNP hydrolysis, p-nitrophenol absorbance 415 nm; inhibition, % at 12.8 µM;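 active means inhibition above the mean of all tested compounds plus 3 SD, set per campaign, cut at about 25% in these data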;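 further: 0% = DMSO with enzyme and 100% = buffer with substrate but no TDP2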
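Incubation: 2 h at 37 °C; Test system: recombinant human TDP2; Quantity: enzyme 120 nM; Read-out basis: percent inhibition; Medium: 50 mM Tris-HCl pH 7.5 with Mg2+, KCl, DTT, BSA; Repeats: single replicate; Compound: 12.8 µM single point, 1% DMSO; Signal: epi absorbance; Reagent: 5 mM T5PNP chromogenic substrate; Benchmarks: no-enzyme high, DMSO-plus-enzyme low.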
CTSL1 counter: blocks F. hepatica cathepsin L1 in PFM18AAP counter-screen. recombinant F. hepatica cathepsin L1, Z-Leu-Arg-MCA fluorescence. inhibition, % at 5.96 µM. actives 0.49% (n = 300,000). AID 1906;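 active means inhibition above the mean of all tested compounds plus 3 SD, set per screening campaign, cut at about 17% in these data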;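 further: 0% = plate median of test compound wells and 100% = 1 µM Z-Phe-Ala-diazomethylketone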
PAD4 FP inh: PAD4 (human) enzyme inhibition | Q9UM07 | recombinant PAD4, RCA probe fluorescence polarization | inhibition, % at 6.36 µM | actives 0.41% (n = 330,000) | AID 485272;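 active means percent inhibition above a cutoff equal to the mean of all tested compounds plus 3 SD, cut at about 15% in these data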;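 further: 0% = PAD4 with RCA probe and DMSO and 100% = probe without PAD4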
PRMT1 FP inh: PRMT1 (human) inhibition, primary screen | inhibition, % at 2.79 µM | Q99873 | AID 652257 | actives 1.3% (n = 370,000) | recombinant PRMT1, activity-based probe fluorescence polarization;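 active means inhibition above about 21% made by adding two undisclosed values, limit read from the data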
Target sequence (Q99873 whole entry, looked up): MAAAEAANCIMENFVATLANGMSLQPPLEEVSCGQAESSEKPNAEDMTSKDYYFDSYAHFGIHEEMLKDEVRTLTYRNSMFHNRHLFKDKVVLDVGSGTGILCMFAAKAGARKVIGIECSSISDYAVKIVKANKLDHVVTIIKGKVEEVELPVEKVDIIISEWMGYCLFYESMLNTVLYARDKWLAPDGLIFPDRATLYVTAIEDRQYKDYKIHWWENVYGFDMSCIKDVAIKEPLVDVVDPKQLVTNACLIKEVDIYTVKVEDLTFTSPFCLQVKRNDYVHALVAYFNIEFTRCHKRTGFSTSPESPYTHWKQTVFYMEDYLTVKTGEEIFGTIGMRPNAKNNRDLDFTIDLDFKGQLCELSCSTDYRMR
PRMT1 inh conf: confirmation of human PRMT1 inhibitors. inhibition, % at 2.79 µM. actives 42% (n = 3,300). recombinant His-PRMT1, activity-based probe fluorescence polarization. shares compounds with PRMT1 FP inh;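 active means mean inhibition across replicates above the hit cutoff derived for the earlier primary screen, cut at about 22% in these data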
* = called active by the depositor; / = no result shown.

SMILES | GSTO1 inh | TDP2 inh | CTSL1 counter | PAD4 FP inh | PRMT1 FP inh | PRMT1 inh conf
CC(NC(=O)CN1C(=O)c2ccccc2C1=O)c1ccccc1 (centres undefined) | -1.2 | 9.7 | -2.4 | -2.3 | 0.5 | /
FC(F)(F)c1cccc(N2CCN(C(=S)Nc3nccc4ccccc34)CC2)c1 | / | -3.2 | / | / | 5.6 | /
Cc1cccc(NC(=O)Nc2c(-c3ccc(C(F)(F)F)cc3)nc3ncccn23)c1 | / | -2.8 | / | / | 3.6 | /
O=C(Nc1ccc(F)cc1)OCc1cn(Cc2ccc(F)cc2F)nn1 | / | 5.8 | / | / | -2.1 | /
NCCSSCCN | 10.9 | -11.6 | -1.6 | 2.8 | 80.0* | 31.1*
CC(C)C[C@H](NC(=O)OC(C)(C)C)C(=O)N[C@@H](CO)[C@H](O)[C@@H]1C[C@@H]1C(=O)N(C)C | 3.7 | / | 12.9 | 2.5 | / | /
COc1ccc(/C=C/C(=O)NCC2COc3ccccc3O2)cc1OC (centres undefined) | -2.7 | -4.3 | -2.5 | 1.3 | -0.8 | /
O=C(CSC1=NCCN1)Nc1cccc([N+](=O)[O-])c1 | 15.9 | -2.6 | 0.3 | 5.8 | 33.9* | 15.9
COC(=O)[C@]12C[C@H](CC(=O)N3CCC(c4ccccc4)CC3)C(=O)N(Cc3ccco3)C1=C[C@H](COCc1ccccc1)O[C@@H]2C | / | -2.2 | / | / | 7.2 | /
CO[C@@]1(NC(=O)C2SC(=C(C(N)=O)C(=O)O)S2)C(=O)N2C(C(=O)O)=C(CSc3nnnn3C)CS[C@@H]21 (some centres undefined) | 0.8 | 9.3 | 9.0 | 3.2 | 37.4* | 19.0
CN1CCc2c(sc3c2C(=O)NC(c2ccc(-c4ccc(Cl)cc4)o2)N3)C1 (centres undefined) | -1.4 | 20.9 | 6.8 | -1.8 | 13.3 | /
Cc1ccc([C@H](C)NC(=O)C2=C(N)N(S(=O)(=O)c3ccc(C)cc3)C(C(=O)c3ccccc3)C2c2ccccc2Cl)cc1 (some centres undefined) | / | 2.2 | / | / | 3.3 | /
Cc1ccc(-c2csc(NS(=O)(=O)c3cccc(F)c3)n2)o1 | / | -2.7 | / | -5.4 | 53.5* | 21.0
O=C(Nc1ccc(Nc2ccccc2)cc1)c1ccc(Cl)c([N+](=O)[O-])c1 | -7.5 | -8.5 | 4.4 | -1.4 | 0.8 | /
COc1ccccc1NC(=O)CSC(N)=O | 1.6 | -3.1 | 3.9 | 7.2 | 81.0* | 93.5*
Cc1cc(-n2c(C)cc(C(=O)CSc3ccccn3)c2C)no1 | / | 0.4 | / | -4.5 | 26.2* | 17.8
CCN(CC)C(=O)CC[C@H]1CC[C@]2(CCCN(CC3CC3)C2)O1 | / | 4.6 | / | / | 1.8 | /
CCC(=O)OCCNc1cc(Sc2nc3ccccc3[nH]2)c2nonc2c1[N+](=O)[O-] | -17.2 | -5.8 | 4.1 | -10.1 | 84.0* | 76.4*
O=C(CC1SC(=O)N(c2ccccc2)C1=O)Nc1ccc(Br)cc1 (centres undefined) | -49.4 | -1.3 | 6.8 | -16.7 | 32.2* | 102.1*
COc1ccc(-c2noc(C3CCCN(C(=O)Nc4cc(C)cc(C)c4)C3)n2)cc1 (centres undefined) | / | -9.1 | / | / | -2.9 | /
O=C(CSc1nccc(=O)[nH]1)Nc1ccc(S(=O)(=O)N2CCOCC2)cc1 | 6.2 | 6.0 | 2.6 | 4.2 | 48.5* | 9.0
CSc1nc2c(c(=O)[nH]1)C(c1ccccc1)C1=C(CC(C)(C)CC1=O)N2 (centres undefined) | -1.8 | 0.7 | 0.8 | 0.7 | 0.7 | /
Cc1csc(NC(=O)CSc2sc3c(O)cc(=O)[nH]c3c2C#N)n1 | 9.4 | 7.5 | -3.2 | -25.9 | 80.7* | 7.8
O=S1(=O)CC2c3ccc(F)cc3CN2CN1Cc1ccccc1 (centres undefined) | / | 3.6 | / | / | 0.4 | /
FC(F)(F)c1ccccc1Cc1c(-c2ccco2)nc2ccc(Br)cn12 | / | 10.9 | / | / | 35.8* | 17.5
SMILES | GSTO1 inh | TDP2 inh | CTSL1 counter | PAD4 FP inh | PRMT1 FP inh | PRMT1 inh conf
CC1CCC2C(=O)N(c3ccc(S(=O)(=O)c4ccccc4)cc3)C(=O)C2C1 (centres undefined) | -8.7 | 2.5 | -0.7 | 3.6 | 44.9* | 4.6
COC(=O)C1=C(C)OC(N)=C(C#N)C1c1ccc(OC)c(OC)c1OC (centres undefined) | 13.1 | 1.6 | -3.3 | -1.5 | 5.1 | /
Cc1ccc(NC(=O)CSc2ccc(-c3cccnc3)nn2)c(C)c1 | 6.3 | -6.3 | 2.9 | -7.3 | 50.8* | -1.8
COc1ccc(CCNCC(=O)Nc2ccc(C)c(Br)c2)cc1OC | 4.1 | 12.6 | 4.2 | 1.6 | -1.1 | /
O=C(CSc1nnc(-c2cccnc2)n1Cc1ccco1)Nc1ccc(Cl)c(Cl)c1 | / | 11.9 | / | / | 6.5 | /
c1ccc(NNC2=NCCS2)cc1 | 3.6 | -24.6 | 1.3 | -1.9 | 29.0* | 0.7
CCCCNC(=S)N(CCO)Cc1cc2cc3c(cc2[nH]c1=O)OCCO3 | 5.5 | -10.4 | 2.9 | 0.5 | 43.9* | -3.9
NC(=O)/C=C\C(=O)Nc1cccc(C(F)(F)F)c1 | -6.3 | 1.5 | 2.5 | 6.0 | 50.7* | 25.0*
O=C(O)Cn1c2ccccc2c2n[nH]c(=S)nc21 | -7.2 | -0.1 | 1.8 | 4.4 | 41.6* | 84.7*
NS(=O)(=O)c1ccc(NC(=S)NC(=O)/C=C/c2ccco2)cc1 | 20.6 | -7.1 | 5.1 | -7.5 | 56.0* | 19.9
C#CCNC(=O)C[C@H]1C[C@@]2(C(=O)OC)C(=C[C@H](C(C)C)O[C@@H]2C2CC2)N(CCC2=CCCCC2)C1=O | / | 2.2 | / | / | -3.0 | /
CCCCCCCCN1C(=O)[C@@H](CC(=O)NCc2cccs2)C[C@@]2(C(=O)OC)C1=C[C@H](COCc1ccccc1)O[C@@H]2C | / | -7.4 | / | / | 2.2 | /
CC(C)N=C1SC(CC(=O)Nc2ccccc2)C(=O)N1C(C)C (centres undefined) | 5.8 | 1.1 | 1.6 | 0.3 | 61.2* | 0.8
NCCC(=O)Nc1ccc(Cl)cc1C(=O)c1ccc[nH]1 | / | 0.6 | / | / | 3.4 | /
Cn1c(=O)c2c([nH]c(=S)n2CCCc2ccccc2)n(C)c1=O | 2.2 | 3.3 | -0.2 | 3.0 | 40.9* | 64.2*
Cc1cccc(NC(=S)NC(=O)/C=C/c2ccco2)c1 | 8.4 | 2.6 | 8.6 | -10.5 | 35.5* | 11.4
O=C(CNC1CCCCCC1)Nc1ccc(N2CCCC2)cc1 | 6.2 | / | -1.7 | 2.4 | / | /
O=C1Nc2ccccc2C(=O)C1(Cl)Cc1ccccc1 (centres undefined) | -4.0 | -0.7 | 0.7 | -3.6 | 93.0* | 87.3*
Cc1ccc(Cl)cc1N1C(=O)CC(Sc2ncccn2)C1=O (centres undefined) | -3.3 | -14.7 | -4.4 | -1.0 | 31.8* | -0.4
CCN(CC)C(=O)CSc1nnc(-c2ccccc2)o1 | 2.0 | -1.5 | -9.5 | -2.7 | 1.0 | /
CCCC(C)NC(=O)c1cc(C(=O)OC)cc([N+](=O)[O-])c1 (centres undefined) | -0.7 | 7.2 | -2.9 | 1.8 | 0.6 | /
CCCOc1ccc(NC(=O)CC2C(=O)OCC3CCCCN32)cc1 (centres undefined) | / | -0.5 | / | -3.0 | 35.7* | 2.6
O=C(O)c1ccc(N/N=C/C2=C(N3CCOCC3)C(=C\c3ccccc3)/CC2)cc1 | 26.8 | 20.7 | 0.6 | 3.8 | 32.8* | 15.7
COCCN=c1scc(-c2cccs2)n1/N=C/c1ccc(O)c(O)c1O | 16.8 | -4.9 | 5.7 | -2.0 | 54.0* | 27.1*
O=[N+]([O-])c1ccc(CSc2nnc(-c3cccc(Cl)c3)n2Cc2ccco2)cc1 | / | 3.2 | / | / | 2.9 | /
